Test results reported in ChEMBL document CHEMBL2177098, “Synthesis and evaluation of novel ¹⁸F labeled 2-pyridinylbenzoxazole and 2-pyridinylbenzothiazole derivatives as ligands for positron emission tomography (PET) imaging of β-amyloid plaques” (J Med Chem, 2012).
pKi: −log10 of the molar value. The source made the active and inactive calls. The calls are words filed in the database; no cut-off is given here.

Experiments:
Mus musculus [1] = species: Mus musculus; assay: Binding affinity to amyloid beta plaques in transgenic C57BL6 mouse hippocampus expressing APP Swedish mutant/PSEN1 at 370 KBq/100 ul after 1 hr by thioflavinS-staining method; format: tissue-based; conditions: tested as the 18F-labelled form
In short: (§1)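 Paraffin brain sections from 12-month-old Tg mice (C57BL6, APPswe/PSEN1) and age-matched controls, deparaffinized through xylene and graded ethanol, then PBS (0.2 M, pH 7.4) 30 min. Incubated with 18F tracer (370 KBq per 100 μL) 1 h at room temperature, washed in 40% EtOH, rinsed in water, then phosphor plate exposure 2 h. The same sections were afterwards stained with 0.125% thioflavin S in 10% EtOH for 3 min and washed in 40% EtOH.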

Mus musculus [2] = species: Mus musculus; assay: Binding affinity to amyloid beta plaques in transgenic C57BL6 mouse hippocampus expressing APP Swedish mutant/PSEN1 at 370 KBq/100 ul after 1 hr by autoradiographic analysis; format: tissue-based; conditions: tested as the 18F-labelled form; in short: as §1
Mus musculus [3] = species: Mus musculus; assay: Binding affinity to amyloid beta plaques in transgenic C57BL6 mouse cortex expressing APP Swedish mutant/PSEN1 at 370 KBq/100 ul after 1 hr by thioflavinS-staining method; conditions: tested as the 18F-labelled form; in short: as §1
[4] = Displacement of [125I]-IMPY from amyloid beta (1 to 42) fibrils after 2 hrs by gamma-counting analysis
In short: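 Competition binding with aggregated Aβ1-42 fibrils and [125I]IMPY (60000−100000 cpm/100 μL) in 0.05% BSA (1 mL total); inhibitors 10⁻⁴−10^−8.5 M in ethanol. Incubated 37 °C for 2 h, then GF/B vacuum filtration with PBS (0.02 M, pH 7.4) washes and γ counting. Three repeats; IC50 converted to Ki by Cheng−Prusoff.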

Mus musculus [5] = species: Mus musculus; assay: Binding affinity to amyloid beta plaques in transgenic C57BL6 mouse cortex expressing APP Swedish mutant/PSEN1 at 370 KBq/100 ul after 1 hr by autoradiographic analysis; conditions: tested as the 18F-labelled form; in short: as §1
[6] = biological target: Amyloid-beta precursor protein (Homo sapiens) (UniProt P05067); assay: Binding affinity to amyloid beta plaques in Alzheimer patient brain at 370 KBq/100 ul after 1 hr by autoradiographic analysis; conditions: tested as the 18F-labelled form
Amyloid-beta precursor protein (Homo sapiens), sequence (P05067 whole entry): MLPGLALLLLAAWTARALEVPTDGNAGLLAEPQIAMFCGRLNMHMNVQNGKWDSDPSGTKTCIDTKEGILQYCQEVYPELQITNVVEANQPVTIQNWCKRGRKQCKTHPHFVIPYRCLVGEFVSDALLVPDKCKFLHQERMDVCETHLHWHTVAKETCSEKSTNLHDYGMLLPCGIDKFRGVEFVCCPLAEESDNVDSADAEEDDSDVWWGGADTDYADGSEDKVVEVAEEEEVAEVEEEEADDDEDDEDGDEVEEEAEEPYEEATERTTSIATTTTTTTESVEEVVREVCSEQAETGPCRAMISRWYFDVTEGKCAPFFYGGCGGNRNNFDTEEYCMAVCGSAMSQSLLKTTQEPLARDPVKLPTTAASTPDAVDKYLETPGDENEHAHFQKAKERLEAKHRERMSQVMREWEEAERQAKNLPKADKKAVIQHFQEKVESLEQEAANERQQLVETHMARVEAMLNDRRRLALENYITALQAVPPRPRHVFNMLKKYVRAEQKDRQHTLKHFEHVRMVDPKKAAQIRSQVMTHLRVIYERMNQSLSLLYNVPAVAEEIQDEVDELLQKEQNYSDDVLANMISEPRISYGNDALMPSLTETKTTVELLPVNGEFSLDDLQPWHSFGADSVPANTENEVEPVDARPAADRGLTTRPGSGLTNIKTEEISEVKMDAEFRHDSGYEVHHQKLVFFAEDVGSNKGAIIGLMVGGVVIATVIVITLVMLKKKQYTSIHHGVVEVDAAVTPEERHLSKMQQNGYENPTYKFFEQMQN

- Activity (Mus musculus [1]): Active
- Activity (Mus musculus [2]): Active
- Activity (Mus musculus [3]): Active
- pKi [4]: 8.03
- Activity (Mus musculus [5]): Active
- Activity [6]: Active
Structure (SMILES): CNc1ccc(-c2nc3ccc(OCCOCCOCCF)cc3s2)cn1
